The text below walks through data of ChEMBL document CHEMBL3232959, “Design, synthesis and biological evaluation of small-azo-dyes as potent Vesicular Glutamate Transporters inhibitors” (Eur J Med Chem, 2014).

For assay [1], the target named is Synaptic vesicular amine transporter VMAT2 (Rattus norvegicus) (UniProt Q01827). Description: Inhibition of rat vesicular monoamine transporter 2 assessed as inhibition of dopamine uptake at 200 uM.
The species entered for assay [2] is Rattus norvegicus. Description: Inhibition of rat brain VGLUT assessed as inhibition of [3H]glutamate uptake into vesicles at 20 uM after 10 mins by scintillation spectrophotometry. In outline: (§1)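 Crude rat synaptic vesicles were incubated at 37 °C in 10 mM HEPES-KOH pH 7.4 with 4 mM MgSO4, 4 mM KCl, 1 mM L-aspartate and test compound in DMSO. Uptake was started with ATP/Glu containing [3H]Glu and run for 10 min. It was stopped with ice-cold buffer, GF/C filtered, washed 4 times and counted by scintillation. Blanks without ATP or with CCCP/Trypan Blue were subtracted to give ATP-dependent uptake. At least triplicate.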

The nature of assay [3]: Inhibition of rat brain VGLUT assessed as inhibition of [3H]glutamate uptake into vesicles after 10 mins by scintillation spectrophotometry. In outline:
as §1

The species named for assay [4] is Rattus norvegicus. Description: Inhibition of rat brain VGLUT assessed as inhibition of [3H]glutamate uptake into vesicles at 250 uM after 10 mins by scintillation spectrophotometry.
For assay [5], the species on record is Homo sapiens. Description: Antagonist activity at mGluR (unknown origin) at 200 uM by cell-based assay.
Assay [6] is filed under the species Homo sapiens. Description: Agonist activity at mGluR (unknown origin) at 200 uM by cell-based assay.
Assay [7] can be described thus: Competitive inhibition of rat brain VGLUT assessed as inhibition of [3H]glutamate uptake into vesicles after 10 mins by scintillation spectrophotometry. The essentials:
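Crude rat synaptic vesicles (50 µg aliquots) incubated in 10 mM HEPES-KOH pH 7.4, sucrose, 4 mM MgSO4, 4 mM KCl, L-aspartate. Uptake started with ATP plus Glu and [3H]Glu, 10 min at 37 °C. Compounds added from DMSO, final 0.20 nM upward. Ice-cold buffer stop, GF/C filtration, four washes, scintillation counting. Uptake without ATP or with CCCP/Trypan Blue subtracted; at least triplicate.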

Activity calls are given as the source filed them. The rule behind the calls is not given here. A value given as a limit tells only on which side of the number the result lay.

In the case of `Nc1cc(S(=O)(=O)O)cc2c1C(=O)/C(=N\Nc1c(F)c(F)c(-c3c(F)c(F)c(N)c(F)c3F)c(F)c1F)C(S(=O)(=O)O)=C2`, in assay [1], the inhibition (in general, the share of the control response that was lost under treatment) was “inactive”. In addition, the inhibition in the assay listed under Rattus norvegicus [2] was 96%. Further, in assay [3], the half-maximal inhibitory concentration (IC50) (in general, the concentration that gives 50% inhibition) came out at 3.3 µM.

With `O=C1/C(=N\Nc2ccc(I)cc2Cl)C(S(=O)(=O)O)=Cc2cc(S(=O)(=O)O)ccc21`, the inhibition entry in the assay filed under Rattus norvegicus [2] was “inactive”.

Take `Nc1cc(S(=O)(=O)O)cc2c1C(=O)/C(=N\Nc1ccc(C(=O)O)cc1C(F)(F)F)C(S(=O)(=O)O)=C2`: the inhibition entry in assay [1] was “inactive”. In addition, in the assay filed under Rattus norvegicus [2], the inhibition stood at 76%. The IC50 in assay [3] stood at 6.8 µM.

On to `Cc1cc(C(=O)O)ccc1N/N=C1\C(=O)c2c(N)cc(S(=O)(=O)O)cc2C=C1S(=O)(=O)O`, for which, in assay [1], the inhibition result was “inactive”. The inhibition in the assay listed under Rattus norvegicus [2] turned out to be 15%.

In the case of `O=C(O)c1cc(C(=O)O)c2ccccc2n1`, the inhibition entry in the assay filed under Rattus norvegicus [4] was “inactive”.

On to `Cc1cc(-c2ccc(/N=N/c3ccc4c(S(=O)(=O)O)cc(S(=O)(=O)O)c(N)c4c3O)c(C)c2)ccc1/N=N/c1ccc2c(S(=O)(=O)O)cc(S(=O)(=O)O)c(N)c2c1O` [EVANS BLUE], for which, in assay [3], the IC50 stood at 0.087 µM.

Take `Cc1cc(C(=O)O)cc(C)c1N/N=C1\C(=O)c2c(N)cc(S(=O)(=O)O)cc2C=C1S(=O)(=O)O`: in assay [1], the inhibition result is “inactive”. The inhibition in the assay filed under Rattus norvegicus [2] was 5%.

For the compound `Nc1cc(S(=O)(=O)O)cc2c1C(=O)/C(=N\Nc1ccc(C(=O)O)cc1Cl)C(S(=O)(=O)O)=C2`, the inhibition entry in assay [1] is “inactive”. For the same compound, in the assay listed under Rattus norvegicus [2], the inhibition is 55%.

As to `Nc1cc(S(=O)(=O)O)cc2cc(S(=O)(=O)O)cc(O)c12`, in the assay filed under Rattus norvegicus [2], the inhibition entry was “inactive”.

For `Nc1cc(S(=O)(=O)O)cc2c1C(=O)/C(=N\Nc1ccc(I)cc1Cl)C(S(=O)(=O)O)=C2`, the inhibition result in assay [1] is “inactive”. Besides, in the assay listed under Rattus norvegicus [2], the inhibition was 45%.

On to `N=c1ccc2c(=O)/c(=N\Nc3ccc(I)cc3Cl)c(S(=O)(=O)O)cc=2/c1=N/Nc1ccc(I)cc1Cl`, for which the inhibition entry in the assay listed under Rattus norvegicus [2] is “inactive”.

As for `COc1cc(C(=O)O)ccc1N/N=C1\C(=O)c2c(N)cc(S(=O)(=O)O)cc2C=C1S(=O)(=O)O`, in assay [1], the inhibition entry was “inactive”. Further, the inhibition in the assay listed under Rattus norvegicus [2] was 25%.

For `Nc1cc(S(=O)(=O)O)cc2c1C(=O)/C(=N\Nc1ccc(C(=O)O)cc1F)C(S(=O)(=O)O)=C2`, the inhibition result in assay [1] was “inactive”. The inhibition in the assay listed under Rattus norvegicus [2] stood at 18%.

Take `Nc1cc(S(=O)(=O)O)cc2c1C(=O)/C(=N\Nc1ccc(Br)cc1)C(S(=O)(=O)O)=C2`: in assay [1], the inhibition result was “inactive”. Moreover, in the assay filed under Rattus norvegicus [2], the inhibition was 33%.

`Nc1ccc(-c2ccc(N/N=C3\C(=O)c4c(N)cc(S(=O)(=O)O)cc4C=C3S(=O)(=O)O)c(F)c2)cc1F`: the inhibition entry in assay [1] was “inactive”. For the same compound, in the assay listed under Rattus norvegicus [2], the inhibition came to 74%. In assay [3], the concentration for half-maximal inhibition (IC50) is 4.8 µM.

As for `COc1cc(Br)ccc1N/N=C1\C(=O)c2c(N)cc(S(=O)(=O)O)cc2C=C1S(=O)(=O)O`, the inhibition entry in assay [1] was “inactive”. Also, the inhibition in the assay listed under Rattus norvegicus [2] was found to be 42%. Moreover, the half-maximal inhibitory concentration (IC50) in assay [3] was > 20 µM.

`Nc1cc(S(=O)(=O)O)cc2c1C(=O)/C(=N\Nc1ccc(C(=O)O)cc1)C(S(=O)(=O)O)=C2`: the inhibition result in assay [1] is “inactive”. In the assay listed under Rattus norvegicus [2], the inhibition was found to be 15%.

In the case of `Nc1cc(S(=O)(=O)O)cc2c1C(=O)/C(=N\Nc1ccc(I)cc1F)C(S(=O)(=O)O)=C2`, the inhibition entry in assay [1] was “inactive”. In addition, the inhibition in the assay filed under Rattus norvegicus [2] came to 46%.

For `Nc1ccc(-c2ccc(N/N=C3\C(=O)c4c(N)cc(S(=O)(=O)O)cc4C=C3S(=O)(=O)O)c(C(F)(F)F)c2)cc1C(F)(F)F`, the inhibition result in assay [1] is “inactive”. Besides, the inhibition in the assay listed under Rattus norvegicus [2] was found to be 98%. The IC50 in assay [3] turned out to be 1.8 µM.

Turning to `Cc1cc(Br)cc(C)c1N/N=C1\C(=O)c2c(N)cc(S(=O)(=O)O)cc2C=C1S(=O)(=O)O`, in assay [1], the inhibition entry was “inactive”. Further, the inhibition in the assay listed under Rattus norvegicus [2] was found to be 77%. Moreover, the half-inhibitory concentration (IC50) in assay [3] amounted to 2.1 µM.

On to `COc1cc(-c2ccc(/N=N/c3ccc4c(S(=O)(=O)O)cc(S(=O)(=O)O)c(N)c4c3O)c(OC)c2)ccc1/N=N/c1ccc2c(S(=O)(=O)O)cc(S(=O)(=O)O)c(N)c2c1O` [CHICAGO SKY BLUE], for which the concentration for half-maximal inhibition (IC50) in assay [3] is 3 µM.

As for `Cc1cc(-c2ccc(N/N=C3\C(=O)c4c(N)cc(S(=O)(=O)O)cc4C=C3S(=O)(=O)O)c(C)c2)ccc1N`, in assay [1], the inhibition result is “inactive”. The inhibition in the assay filed under Rattus norvegicus [2] came to 52%.

Turning to `Nc1cc(S(=O)(=O)O)cc2c1C(=O)/C(=N\Nc1c(O)c(F)c(Br)c(F)c1F)C(S(=O)(=O)O)=C2`, the inhibition result in assay [1] is “inactive”. Also, the inhibition in the assay listed under Rattus norvegicus [2] stood at 39%.

Turning to `O=C(O)c1cc(C(=O)O)c2cccc(O)c2n1`, the 50% inhibitory concentration (IC50) in assay [3] is 286 µM.

As for `Nc1cc(S(=O)(=O)O)cc2c1C(=O)/C(=N\Nc1c(O)c(F)c(C(=O)O)c(F)c1F)C(S(=O)(=O)O)=C2`, the inhibition result in assay [1] is “inactive”. Moreover, the inhibition in the assay listed under Rattus norvegicus [2] amounted to 18%.

Consider `Nc1cc(S(=O)(=O)O)cc2c1C(=O)/C(=N\Nc1ccc(I)cc1C(F)(F)F)C(S(=O)(=O)O)=C2`, for which the inhibition result in assay [1] is “inactive”. Besides, the inhibition in the assay filed under Rattus norvegicus [2] amounted to 83%. Further, the IC50 in assay [3] was found to be 5.8 µM.

Take `O=C1C(S(=O)(=O)O)=Cc2cc(S(=O)(=O)O)ccc2/C1=N/Nc1ccc(I)cc1Cl`: the inhibition result in the assay listed under Rattus norvegicus [2] was “inactive”.

On to `Nc1ccc(-c2ccc(N/N=C3\C(=O)c4c(N)cc(S(=O)(=O)O)cc4C=C3S(=O)(=O)O)c(Cl)c2)cc1Cl`, for which the inhibition entry in assay [1] is “inactive”. For the same compound, the outcome in the assay listed under Homo sapiens [5] and in the assay listed under Homo sapiens [6] was inactive. The inhibition in the assay listed under Rattus norvegicus [2] was 88%. In addition, in assay [3], the IC50 was 1.6 µM.

As to `Nc1ccc(-c2ccc(N/N=C3\C(=O)c4c(N)cc(S(=O)(=O)O)cc4C=C3S(=O)(=O)O)cc2)cc1`, the inhibition entry in assay [1] is “inactive”. Besides, the inhibition in the assay filed under Rattus norvegicus [2] stood at 25%.

Turning to `Cc1cc(-c2ccc(/N=N/c3c(S(=O)(=O)O)cc4cc(S(=O)(=O)O)cc(N)c4c3O)c(C)c2)ccc1/N=N/c1c(S(=O)(=O)O)cc2cc(S(=O)(=O)O)cc(N)c2c1O` [TRYPAN BLUE], the half-maximal inhibitory concentration (IC50) in assay [7] worked out at 100 nM; in assay [3], 0.05 µM.

Consider `O=C(O)c1cc(C(=O)O)c2cc(/C=C/c3ccccc3)ccc2n1`, for which the IC50 in assay [3] turned out to be 40 µM.

In the case of `O=C(O)c1cc(C(=O)O)c2cc(/N=N/c3ccc(-c4ccccc4)cc3)ccc2n1`, the IC50 in assay [3] was 288 µM.

In the case of `Cc1cc(I)ccc1N/N=C1\C(=O)c2c(N)cc(S(=O)(=O)O)cc2C=C1S(=O)(=O)O`, in assay [1], the inhibition result is “inactive”. Besides, the outcome in the assay listed under Homo sapiens [5] and in the assay listed under Homo sapiens [6] was inactive. The inhibition in the assay filed under Rattus norvegicus [2] was determined as 83%. Further, the half-inhibitory concentration (IC50) in assay [3] came out at 2.1 µM.
